The list is not random: actives were taken first. Their share in the collection is about 3.6%.
ATG4B inhibitor: inhibitors of human ATG4B cysteine protease | ATG4B cleavage of LC3-PLA2, NBD-HPC fluorescence, 1 h | hit rate 0.51% among 340,000 | inhibition, % at 8.33 µM | Q9Y4P1; in the data active = inhibition above about 40%
SENP1 inh: blocks the human SENP1 SUMO protease catalytic domain; recombinant SENP1 catalytic domain, CyPet-SUMO1-YPet FRET cleavage; inhibition, % at 10 µM; hit rate 0.21% among 360,000; AID 624204;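 active = inhibition at least 30% at 10 µM, raw YFP signal under a set limit, fluorescence ratio 0.5 to 1.5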;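 note: 0% = enzyme with DMSO and 100% = no enzyme wells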
Target sequence (Q9P0U3 419-644 limits assumed): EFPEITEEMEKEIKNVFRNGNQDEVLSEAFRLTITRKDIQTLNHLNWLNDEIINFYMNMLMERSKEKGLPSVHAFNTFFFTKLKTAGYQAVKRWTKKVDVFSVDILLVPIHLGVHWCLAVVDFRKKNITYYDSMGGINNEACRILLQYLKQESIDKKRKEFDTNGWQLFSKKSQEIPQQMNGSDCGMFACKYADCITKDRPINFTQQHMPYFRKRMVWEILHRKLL
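System: Recombinant human SENP1 catalytic domain, His6-tagged | Incubation: Enzyme reaction for 50 min at room temperature, dark | Medium: Tris pH 8 with BME, BSA, NP40 and catalase | Also added: 25 nM SUMO1 FRET substrate | Compound: 10 µM single point, 0.5% DMSO | Measured by: FRET fluorescence in CFP and YFP emission channels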
NadD inh: NadD (S. aureus) enzyme inhibition; purified NadD enzyme, colorimetric absorbance read-out; inhibition, % at 20 µM; hit rate 0.78% among 360,000; AID 602399; in the data active = inhibition above about 26%
NR3A LBD binder: modulates the human NR3A ligand-binding domain; hit rate 2.5% among 340,000; NR3A LBD differential scanning fluorimetry, Tm shift; 0% = protein alone, 100% = glycine-bound protein; Tm shift relative to glycine control, % at 25 µM;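 active = melting temperature shift of at least 10% of the positive control shift, at one fixed dose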
UCH37 inh: blocks the human deubiquitinase UCH37; Q9Y5K5; hit rate 0.33% among 330,000; inhibition, % (test concentration not listed); purified proteasome/UCH37, Ub-AMC cleavage fluorescence; AID 588478;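 active = mean inhibition over replicate wells above about 20%, limit read from the data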;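 note: 0% = compound-free wells with enzyme and 100% = wells lacking proteasome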
Target sequence (Q9Y5K5 whole entry, looked up): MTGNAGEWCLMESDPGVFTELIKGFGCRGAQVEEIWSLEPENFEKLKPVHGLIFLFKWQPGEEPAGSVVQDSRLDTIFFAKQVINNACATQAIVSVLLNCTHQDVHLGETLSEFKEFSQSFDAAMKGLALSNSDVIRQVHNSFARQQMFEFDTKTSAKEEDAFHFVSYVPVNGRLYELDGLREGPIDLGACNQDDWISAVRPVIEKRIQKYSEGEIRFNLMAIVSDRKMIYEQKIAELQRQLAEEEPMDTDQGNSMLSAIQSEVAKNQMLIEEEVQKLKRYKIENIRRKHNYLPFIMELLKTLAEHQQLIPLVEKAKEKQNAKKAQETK
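Schedule: 30 min plus 25 min, room temperature / Material: human UCH37 within purified proteasomes / Technique: AMC fluorescence intensity at 355/460 nm / Buffer or medium: pH 7.4 Tris-HCl (50 mM) with ovalbumin, ATP-MgCl2, DTT / Controls: wells without proteasome as full block, compound-free enzyme plus substrate as uninhibited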
* marks the source's active call; other numbers are inactive results; · = no result given.

SMILES	ATG4B inhibitor	SENP1 inh	NadD inh	NR3A LBD binder	UCH37 inh
CN(C)/C(CN1CCN(C=O)CC1)=C1\N=C(c2ccccc2)OC1=O	-5.4	3.3	-5.4	2.1	20.0*
Cn1c(C=NO)nc2ccccc21	·	·	·	·	-23.3
COc1ccc(-c2[nH]ncc2C=NNC(=O)c2ccc(C(C)(C)C)cc2)cc1OC	·	·	·	·	1.7
COc1ccccc1CNC(=O)c1cc(-c2ccccc2)nn1CC1CC(c2cccnc2)=NO1 (stereo not given)	-7.0	3.8	2.3	-2.3	6.2
COc1cc(OC)c(OC)cc1C=Nn1c(-c2n[nH]c3c2CCC3)n[nH]c1=S	·	·	·	·	-6.6
CCCSc1nc(N2CCOCC2)c2c(c1C#N)CCCC2	2.6	-0.2	3.9	18.7*	1.5
O=C(O)/C=C/c1ccc(S(=O)(=O)NCc2ccco2)cc1	-5.4	-0.3	-8.6	1.2	0.2
CCN(CC(=O)Nc1ccc(NC(C)=O)cc1)C(=O)/C=C/c1cn(-c2ccccc2)nc1-c1ccc(C)cc1	3.5	-1.1	-8.3	10.4*	-3.2
Brc1csc(C=NNc2nc3ccccc3s2)c1	·	·	·	·	-0.4
Oc1ccc(N=Cc2ccc(-c3cccs3)s2)cc1	-5.0	-129.4	-4.0	27.1*	-264.6
O=C(NN=CC1C(c2ccccc2)C1(Cl)Cl)c1cccc(Cl)c1 (stereo not given)	·	·	·	·	0.3
COCCN1C(=O)/C(=C/c2ccc(Oc3ccc([N+](=O)[O-])cn3)c(OC)c2)SC1=Nc1ccccc1	-3.1	3.8	9.0	-2.9	6.5
Nc1ccc(C(=O)NN=Cc2cn(Cc3ccc(F)cc3)c3ccccc23)cc1	·	·	·	·	-10.2
O=C(CC1N=C(Cc2ccccc2)NNC1=O)NN=Cc1ccc([N+](=O)[O-])cc1 (stereo not given)	·	·	·	·	10.4
CCN(CC)S(=O)(=O)c1ccc(O)c(NC(=O)c2cc(-c3cc(OC)c(OC)c(OC)c3)nc3ccccc23)c1	-0.2	2.1	0.0	17.0*	-33.4
Cc1ccc(C)c(NC(=O)c2cc(-c3cc(C)c(C)cc3O)n[nH]2)c1	5.5	1.4	-2.3	28.4*	2.9
Cc1ccc(NC(=O)c2nnn(CC(=O)Nc3ccccc3)c2N)cc1C	-0.3	0.3	-6.0	-5.6	4.1
O=[N+]([O-])c1ccc(C=NNC(=S)Nc2ccccc2C(F)(F)F)o1	·	·	·	·	3.4
O=C1C(Cl)=C(NCc2cccnc2)C(=O)c2ccccc21	-4.2	7.5	-4.5	-0.4	24.9*
Cn1c(=O)c2c(nc(NCC3CCCO3)n2Cc2ccccc2)n(C)c1=O (stereo not given)	3.9	2.9	-8.9	-1.0	25.8*
O=C(CSc1nnc(SCc2ccccc2Cl)s1)N/N=C/c1c[nH]c2ccccc12	35.9	0.8	-3.7	26.1*	·
Cc1ccc(C(=O)OCC(=O)c2c(N)n(C)c(=O)n(C)c2=O)cc1S(=O)(=O)N1CCCCC1	-11.8	3.2	-0.7	10.2*	2.2
Cc1cc(C=c2sc3nc4ccccc4n3c2=O)c(C)n1-c1ccccn1	·	·	·	·	-3.9
Cc1ccc(C)c(NC(=O)CSc2c(C)n[nH]c2C)c1	-2.9	2.1	-6.5	1.5	-0.3
COc1cc(C=NNC(=O)CNc2n[nH]c(=O)[nH]c2=O)ccc1O	·	·	·	·	4.3
SMILES	ATG4B inhibitor	SENP1 inh	NadD inh	NR3A LBD binder	UCH37 inh
COc1ccc(C=c2sc3nc(-c4ccccc4OC)nn3c2=O)c(OC)c1	·	·	·	·	4.4
Brc1ccc(/C=C/C=N/Nc2nc3ccccc3s2)cc1	8.9	-42.7	15.9	39.8*	·
Cc1ccc(S(=O)(=O)N2CCC(C(=O)OCCOc3cccc(C)c3)CC2)cc1	-9.6	0.7	-0.7	20.2*	1.1
Cn1c(Oc2ccc(Cl)cc2)c(C=O)c2ccccc21	-3.0	0.6	-5.7	15.2*	-1.6
O=C(/C=N/O)Nc1ccc2sc3ccccc3c2c1	-8.2	-0.7	-4.3	33.7*	·
COC(=O)C(Cc1ccc(OC(=O)c2ccc(C)cc2)cc1)N1Cc2ccccc2C1=O (stereo not given)	33.1	6.2	-7.9	14.0*	2.4
Cc1cccc(NC(=O)c2cc(-c3ccc(C)c(C)c3O)n[nH]2)c1	-6.3	0.4	-6.6	34.8*	2.3
COc1cccc(C(=O)COc2ccc3ccc(=O)oc3c2)c1	-6.4	-6.7	-2.5	15.7*	-19.5
COc1cc(C=NNc2ncc(C(F)(F)F)cc2Cl)cc(OC)c1OC	·	·	·	·	-8.4
CCN=C(NN=Cc1ccc([N+](=O)[O-])cc1)SC	·	·	·	·	3.5
CCOC(=O)c1c(C)[nH]c(C(=O)N/N=C\c2ccccc2O)c1C	-9.9	-35.1	-3.4	17.5*	·
CCOC(=O)c1c(C)[nH]c(C(=O)NN=Cc2ccccc2Cl)c1C	·	·	·	·	5.4
COc1ccc(NC(=S)N(Cc2cccc(Br)c2)CC2CCC(C(=O)O)CC2)cc1 (stereo not given)	5.5	2.9	-4.7	12.2*	0.7
Cc1snc(S(=O)(=O)/C(C#N)=N/Nc2cccc(C(F)(F)F)c2)c1C#N	-7.4	-3.8	5.7	24.4*	·
CSc1nsc2nc(=O)c(/C=C3\C=Nc4ccccc43)c(N)n12	-2.3	-101.6	-2.7	22.3*	0.8
CC(C)=CCc1c2c(c(O)c3c(=O)c4c(oc13)-c1cc(O)c(O)cc1OC4C=C(C)C)C=CC(C)(C)O2 (stereo not given)	-2.4	·	·	22.5*	4.3
COc1cc(/C=C/C(=O)OCC(=O)Nc2ccccc2Sc2ccc(Cl)cc2)ccc1O	7.3	-139.8	-7.4	15.2*	-18.6
Cc1cc(Cl)ccc1OCc1cn2cccnc2n1	-2.8	-2.4	0.2	-1.6	-3.7
Cc1cccc(OCC(=O)NN=Cc2cc([N+](=O)[O-])ccc2N2CCOCC2)c1	·	·	·	·	4.1
Cc1ccc(/C=N\NC(=O)c2cc(OCC(F)(F)F)ccc2OCC(F)(F)F)cc1	16.4	-0.3	-0.2	14.2*	·
COc1ccc(C=NNC(N)=S)cc1OC(=O)c1cccc2ccccc12	·	·	·	·	3.2
CC(=O)Nc1ccc(-c2csc(Nc3ccc(Cl)cn3)n2)cc1	-4.9	0.8	-5.5	26.2*	-1.6
N#Cc1ccc(-c2csc(NC(=O)c3ccc(N4C(=O)CCC4=O)cc3)n2)cc1	-9.0	-0.2	0.9	0.2	-21.4
O=C(CN1C(=O)NC(Cc2ccccc2)C1=O)Nc1ccc(F)c(Cl)c1 (stereo not given)	-50.4	3.3	-3.2	29.3*	1.4
O=C(O)c1ccc(C=NNc2ccc(F)cc2F)cc1	·	·	·	·	11.1
CS(=O)(=O)N(CC(=O)NN=Cc1cccs1)c1cccc(Cl)c1Cl	·	·	·	·	3.4
COc1ccccc1NCC(=O)N/N=C/c1c(O)ccc2ccccc12	0.5	-39.6	12.2	16.0*	·

Screens deposited in PubChem by several laboratories.
